Laboratory results: ChEMBL document CHEMBL1150653, “Novel terpenoids from the formosan soft coral Cespitularia hypotentaculata” (2002)
In brackets after ≈: the same amount, converted by molar mass.

Legend:
Assay type in all cases: functional
[1] = test system: HT-29; test: Cytotoxicity against human HT-29 cells after 6 days by MTT assay; conditions: HT-29, 144 h, read-out: ED50 (the source's name)
Summary of the method: (§1)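 Human cell lines: A549 (lung adenocarcinoma) and HT-29 (colon adenocarcinoma), obtained from a culture collection. The assay follows a previously published procedure.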

[2] = test system: A549; test: Cytotoxicity against human A549 cells after 6 days by MTT assay; conditions: A549, 144 h, read-out: ED50 (the source's name); summary of the method: as §1
[3] = test system: P388; test: Cytotoxicity against mouse P388 cells after 3 days by MTT assay; conditions: P388, 72 h, read-out: ED50 (the source's name)
Summary of the method: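 Mouse P-388 lymphocytic leukemia cells, obtained from an academic laboratory. The assay follows a previously published procedure.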

With `C=C1CC[C@@H]2CCc3coc(c3C2(C)C)C/C(C)=C/C(O)C1` (some centres undefined) [CESPITULARIN A] the EC50 [1] was 9.76 µg/mL (≈ 32.5 µM), the EC50 [2] was 8.42 µg/mL (≈ 28 µM) and the EC50 [3] was 3.66 µg/mL (≈ 12.2 µM).

In the case of `C=C1CC/C=C(\C)Cc2occ3c2C(C)(C)[C@H](CC1)CC3` [CESPITULARIN B], the EC50 [1] is reported as 9.25 µg/mL (≈ 32.5 µM), the EC50 [2] is reported as 7.96 µg/mL (≈ 28 µM) and the EC50 [3] is reported as 3.23 µg/mL (≈ 11.4 µM).

For `C=C1CC/C=C(\C)C[C@@H](O)C2=C(C)CC[C@@H](CC1)C2(C)C` [CESPITULARIN C], the EC50 [1] was 8.86 µg/mL (≈ 30.7 µM), the EC50 [2] was 0.12 µg/mL (≈ 0.416 µM) and the EC50 [3] was 0.01 µg/mL (≈ 0.0347 µM).

`C=C1CC[C@@H]2CCC3=C(C2(C)C)[C@@](O)(C/C(C)=C/[C@@H](O)C1)OC3=O` [CESPITULARIN D] showed an EC50 [1] of over 50 µg/mL, an EC50 [2] of over 50 µg/mL and an EC50 [3] of 3.86 µg/mL (≈ 11.6 µM).

`C=C1CC[C@@H]2CCC3=C(C(=O)[C@@H](/C(C)=C/C(O)C1)[C@H]3O)C2(C)C` (some centres undefined) [CESPITULARIN F] gave an EC50 [1] of over 50 µg/mL, an EC50 [2] of 16.1 µg/mL (≈ 50.9 µM) and an EC50 [3] of over 50 µg/mL.

`C=C1CC/C=C(\C)[C@@H]2C(=O)C3=C(CC[C@@H](CC1)C3(C)C)[C@@H]2O` [CESPITULARIN G] was tested, and the EC50 [1] was over 50 µg/mL, the EC50 [2] was over 50 µg/mL and the EC50 [3] was over 50 µg/mL.

`C/C1=C\C[C@@H]2CCC3=C(C(=O)[C@@H]([C@@H](C)CC(=O)C1)[C@H]3O)C2(C)C` [CESPITULARIN H] was tested, and the EC50 [1] was 23.7 µg/mL (≈ 74.9 µM), the EC50 [2] was 9.32 µg/mL (≈ 29.5 µM) and the EC50 [3] was over 50 µg/mL.

Compound `C=C1CC[C@@H]2CCC=C(C(=O)C/C(C)=C/C(O)C1)C2(C)C` (some centres undefined) [CESPUTULARIN E] has an EC50 [1] of 17.1 µg/mL (≈ 59.3 µM), an EC50 [2] of 0.034 µg/mL (≈ 0.118 µM) and an EC50 [3] of 4.66 µg/mL (≈ 16.2 µM).
